Compound activity from PubChem.
procasp3 activ = activators of human procaspase-3 D3A mutant, primary screen, biochemical, absorbance, PC-3 D3A mutant, single concentration; actives 0.11% (n = 330,000); AID 463141, 2010; activation, % at 8.5 µM; recombinant procaspase-3 D3A, Ac-DEVD-pNA absorbance 405 nm; Caspase-3 (Homo sapiens), P42574;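 active = activation above the mean of all tested compounds plus 3 SD, cut at about 21% in these data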;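 note: 0% = DMSO alone and 100% = DMSO wells spiked with extra 5 µM PC-3 D3A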
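Technique: 405 nm absorbance of p-nitroaniline, reads at 0 and 120 min; Test system: Procaspase-3 D3A mutant; Incubation: 1 h enzyme-compound preincubation, then 2 h substrate reaction, 25 °C; Repeats: singlicate, each compound tested once; Benchmarks: low control DMSO wells, high control DMSO plus 5 µM PC-3 D3A.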
procasp7 counter = procaspase-7 activators, primary screen, counter-screen for procaspase-3 activator project, biochemical, absorbance, HTS, human; Caspase-7 (Homo sapiens), P55210; recombinant procaspase-7, Ac-DEVD-pNA absorbance 405 nm; D23A/D198A/D206A triple mutant, cannot self-cleave; scale: DMSO 0, 5 µM enzyme 100; activation, % at 8.5 µM; actives 0.093% (n = 330,000);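 active = percent activation above the screen-wide mean plus 3 SD, cut at about 25% in these data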
Target sequence (P55210 whole entry D23A/D198A/D206A): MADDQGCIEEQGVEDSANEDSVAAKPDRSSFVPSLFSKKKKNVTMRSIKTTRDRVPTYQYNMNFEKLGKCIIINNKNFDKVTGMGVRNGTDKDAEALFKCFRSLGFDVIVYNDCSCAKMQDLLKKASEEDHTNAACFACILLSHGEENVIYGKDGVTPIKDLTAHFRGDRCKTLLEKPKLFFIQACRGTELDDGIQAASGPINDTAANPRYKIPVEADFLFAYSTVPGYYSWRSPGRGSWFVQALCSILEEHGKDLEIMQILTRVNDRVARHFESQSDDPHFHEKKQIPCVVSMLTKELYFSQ
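Assay system: Uncleavable procaspase-7 mutant enzyme; Input: 2 µM procaspase-7 mutant as dispensed; Also added: DEVD-pNA substrate; Medium: Zinc-free HEPES pH 7.4 with 300 mM NaCl, 0.01% Triton X-100; Timing: 1 h compound preincubation, 2 h substrate cleavage, 25 °C; Measured by: Epi-absorbance of released pNA at 405 nm, two timepoints.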
PREPL inhibitor = PREPL enzyme inhibitors, primary screen, biochemical, fluorescence polarization; Prolyl endopeptidase-like (Homo sapiens), Q4J6C6; recombinant PREPL, fluorescence polarization activity-based probe; inhibition, % at 5.96 µM; actives 0.68% (n = 320,000); in the data active = inhibition above about 43%;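 note: 0% = enzyme with DMSO and 100% = wells lacking enzyme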
LYPLA1 inh = LYPLA1 inhibitors, primary screen, counter-screen for PME1 inhibitor project, biochemical, fluorescence polarization, FP-Rh probe ABPP | Acyl-protein thioesterase 1 (Homo sapiens), O75608 | recombinant LYPLA1 | inhibition, % at 5.9 µM | actives 0.16% (n = 320,000) | AID 2174, 2009;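 active = inhibition above the mean of all tested compounds plus 3 SD, set per campaign, cut at about 14% in these data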;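 note: inhibitors block serine hydrolase probe labeling of LYPLA1 so polarization falls; 0% = enzyme with DMSO and 100% = wells lacking LYPLA1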
LYPLA2 inh = LYPLA2 inhibitors, primary screen, counter-screen for PME1 inhibitor project, biochemical, fluorescence polarization, FP-Rh probe ABPP; Acyl-protein thioesterase 2 (Homo sapiens), O95372; recombinant LYPLA2; inhibition, % at 5.9 µM; actives 0.38% (n = 320,000); AID 2177, 2009;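 active = inhibition above the screen-wide mean plus 3 SD, limit set per campaign, cut at about 26% in these data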;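 note: 0% = LYPLA2 with DMSO and 100% = wells lacking LYPLA2 enzyme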
LYPLA1 conf = LYPLA1 inhibitors, retest, confirmation, counter-screen for PME1 inhibitor project, biochemical, fluorescence polarization, FP-Rh probe ABPP; shares compounds with LYPLA1 inh; recombinant LYPLA1; inhibition, % at 5.9 µM; actives 69% (n = 480);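 active = mean inhibition across replicates above the hit cutoff set in the primary screen, cut at about 15% in these data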;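 note: loss of FP-Rh probe labeling of LYPLA1 seen as lower polarization; 0% = LYPLA1 with DMSO and 100% = wells lacking LYPLA1 enzyme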
Starred values were filed as active, the others as inactive; . = not tested or not shown. Compounds with a hit are over-represented: about 1% of the library has one in this group of screens.

SMILES	procasp3 activ	procasp7 counter	PREPL inhibitor	LYPLA1 inh	LYPLA2 inh	LYPLA1 conf
CCOc1ccc(/C=N/Nc2cc(N3CCOCC3)nc(C)n2)c(O)c1	-25.2	-13.2	21.9	30.5*	13.5	33.3*
Cc1nc(S/C(=C/c2ccc(-c3cc(Cl)ccc3C)o2)C(=O)O)n[nH]1	-15.7	-5.6	15.5	25.8*	14.6	27.6*
CCCC(=O)OCCn1c(Br)nc2c1c(=O)[nH]c(=O)n2C	1.5	-6.2	14.1	4.4	3.1	.
CCN(c1ccccc1)S(=O)(=O)c1ccc(OC)c(NC(=O)CN(C)C)c1	-5.5	-2.2	-1.2	14.9*	4.3	7.3
CC1Cc2cc(S(=O)(=O)N3CCC(C(=O)N(C)Cc4ccco4)CC3)ccc2N1C(=O)C1CCC1 (stereo not given)	3.1	-4.8	7.0	19.2*	11.1	28.8*
CCOC(=O)c1sc2cc([N+](=O)[O-])cc(SCC(=O)OC)c2c1N	-16.7	-23.6	23.8	15.4*	4.2	28.6*
Cc1nnc(NC(=O)CSc2nnc(Cc3ccccc3)n2Cc2ccccc2)s1	4.6	17.3	-0.5	-1.2	-4.1	.
CCc1ccccc1NC(=O)COc1cccc2ccc(C)nc12	7.4	-1.2	-5.2	-2.8	5.2	.
Cn1c(=O)[nH]c(=O)c2c1nc(N1CCOCC1)n2CCSc1nnnn1-c1ccccc1	-0.1	3.6	6.2	2.0	1.6	.
COc1ccc(C(CNC(=O)COc2cc(C)ccc2Cl)N2CCCCC2)cc1 (stereo not given)	-13.3	3.5	9.8	-0.9	4.2	.
O=C1/C(=C/c2cccc([N+](=O)[O-])c2)Oc2cc(O)ccc21	-7.1	-3.5	6.4	16.9*	10.1	14.6*
CC1(OC(=O)c2cnc3ccccc3n2)C(=O)C=C2C=C(C3CC3)OC=C2C1=O (stereo not given)	-0.4	-1.9	33.1	57.7*	76.1*	27.0*
COC(=O)c1c(NC(=O)CSc2ncnc3ccccc23)sc(C)c1C	5.9	3.1	-0.5	-1.0	3.4	.
Cc1cnc(C(=O)OCC(=O)N2c3ccccc3NC(=O)C2(C)C)cn1	-0.1	7.9	3.1	-2.2	-0.5	.
COCc1cc(=O)[nH]c(SCC(=O)N2CCOCC2)n1	-0.8	-12.8	-1.8	0.3	-3.7	.
O=C(Cc1ccccc1)N1CCC(c2nc(-c3ccc(F)cc3)no2)CC1	7.6	2.4	8.0	16.6*	4.5	7.5
C=CCOc1cccc(C(=O)N2CCC(CCC(=O)NC3CC3)CC2)c1	0.2	1.5	-0.9	23.2*	6.3	3.6
O=C(/C=C/c1ccccc1Cl)N(Cc1ccc(Cl)cc1)C1CCS(=O)(=O)C1 (stereo not given)	3.7	-5.9	-42.1	1.5	0.8	.
NC(=O)c1cc(S(=O)(=O)NCc2cccc(Br)c2)cs1	0.0	9.6	-0.4	15.0*	2.0	-4.7
COc1ccc(-n2c(C)c([N+](=O)[O-])c3ccc(O)c(CN4CCCCC4)c32)cc1	3.4	9.4	38.0	54.1*	24.6	65.0*
Cn1ncc(Cl)c1C(=O)Nc1sc2c(c1C(N)=O)CCC2	-6.5	-15.3	0.9	29.1*	-0.2	3.8
NS(=O)(=O)c1ccc(N2N=C(c3ccc(Br)cc3)CC2c2ccc(F)cc2)cc1 (stereo not given)	3.1	20.2	25.5	-1.4	-2.0	.
